Results as given in the M2OR odorant receptor database.

What was measured:
Details in all cases: stereoisomer not certain
OR10H4 (Homo sapiens) = target: T1, OR10H4 (Homo sapiens) (UniProt Q8NGA5)
T1 sequence (whole entry): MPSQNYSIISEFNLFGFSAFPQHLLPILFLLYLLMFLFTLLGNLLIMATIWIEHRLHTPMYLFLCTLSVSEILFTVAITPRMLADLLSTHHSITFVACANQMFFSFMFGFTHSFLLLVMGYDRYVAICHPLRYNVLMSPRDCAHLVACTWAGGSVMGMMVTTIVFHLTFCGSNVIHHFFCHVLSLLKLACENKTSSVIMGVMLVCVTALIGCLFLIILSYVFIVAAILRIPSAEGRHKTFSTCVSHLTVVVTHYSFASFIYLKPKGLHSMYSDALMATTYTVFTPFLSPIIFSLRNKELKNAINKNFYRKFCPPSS
In short: (§1)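 Each receptor–molecule pair is labelled responsive or non-responsive (inactive) according to whether the original authors judged the measured signal statistically different from baseline. The data were taken from the main text and supplementary material of published papers and checked for typos and inconsistencies. Assay methods differed by source, with transient luciferase assays in mammalian cell lines being common.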

OR10H5 (Homo sapiens) = target: T2, OR10H5 (Homo sapiens) (UniProt Q8NGA6)
T2 sequence (whole entry): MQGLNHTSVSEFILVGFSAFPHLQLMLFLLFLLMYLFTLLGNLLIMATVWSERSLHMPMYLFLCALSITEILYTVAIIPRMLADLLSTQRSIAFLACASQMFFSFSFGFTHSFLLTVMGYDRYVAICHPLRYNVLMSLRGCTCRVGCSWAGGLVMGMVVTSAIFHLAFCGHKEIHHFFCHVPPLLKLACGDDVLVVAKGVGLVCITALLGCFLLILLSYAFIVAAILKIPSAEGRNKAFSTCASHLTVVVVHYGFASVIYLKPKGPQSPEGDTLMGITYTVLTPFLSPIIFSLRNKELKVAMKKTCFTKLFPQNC
In short: as §1

OR10J3 (Homo sapiens) = target: T3, OR10J3 (Homo sapiens) (UniProt Q5JRS4)
T3 sequence (whole entry): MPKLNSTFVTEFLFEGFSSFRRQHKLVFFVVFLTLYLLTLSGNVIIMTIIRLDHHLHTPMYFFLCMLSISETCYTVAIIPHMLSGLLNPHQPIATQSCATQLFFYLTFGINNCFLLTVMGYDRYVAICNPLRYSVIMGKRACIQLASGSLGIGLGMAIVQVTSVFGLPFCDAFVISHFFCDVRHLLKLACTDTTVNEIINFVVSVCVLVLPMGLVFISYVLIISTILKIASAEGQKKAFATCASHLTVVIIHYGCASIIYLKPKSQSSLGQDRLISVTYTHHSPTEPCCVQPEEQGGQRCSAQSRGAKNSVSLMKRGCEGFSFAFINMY
In short: as §1

OR10J4 (Homo sapiens) = OR10J4 (Homo sapiens) (UniProt P0C629)
Sequence of OR10J4 (Homo sapiens) (P0C629 whole entry F198I): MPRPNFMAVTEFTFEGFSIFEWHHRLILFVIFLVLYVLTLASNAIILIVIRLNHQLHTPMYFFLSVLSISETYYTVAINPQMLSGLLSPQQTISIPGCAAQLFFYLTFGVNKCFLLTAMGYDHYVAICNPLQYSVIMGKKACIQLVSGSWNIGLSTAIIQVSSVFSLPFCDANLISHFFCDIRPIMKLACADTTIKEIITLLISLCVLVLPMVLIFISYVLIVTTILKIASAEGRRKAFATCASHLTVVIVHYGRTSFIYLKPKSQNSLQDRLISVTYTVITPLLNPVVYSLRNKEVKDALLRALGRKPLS
In short: as §1

OR10J5 (Homo sapiens) = target: T4, OR10J5 (Homo sapiens) (UniProt Q8NHC4)
T4 sequence (whole entry): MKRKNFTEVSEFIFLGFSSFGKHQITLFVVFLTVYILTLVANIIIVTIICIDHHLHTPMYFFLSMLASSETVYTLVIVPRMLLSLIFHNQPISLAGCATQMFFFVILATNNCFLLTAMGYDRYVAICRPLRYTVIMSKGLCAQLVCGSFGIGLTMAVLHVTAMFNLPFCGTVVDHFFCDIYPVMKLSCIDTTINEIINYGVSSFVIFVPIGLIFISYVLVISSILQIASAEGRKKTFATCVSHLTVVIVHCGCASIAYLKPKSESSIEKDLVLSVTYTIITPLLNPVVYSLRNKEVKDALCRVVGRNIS
In short: as §1

OR10K1 (Homo sapiens) = target: T5, OR10K1 (Homo sapiens) (UniProt Q8NGX5)
T5 sequence (whole entry): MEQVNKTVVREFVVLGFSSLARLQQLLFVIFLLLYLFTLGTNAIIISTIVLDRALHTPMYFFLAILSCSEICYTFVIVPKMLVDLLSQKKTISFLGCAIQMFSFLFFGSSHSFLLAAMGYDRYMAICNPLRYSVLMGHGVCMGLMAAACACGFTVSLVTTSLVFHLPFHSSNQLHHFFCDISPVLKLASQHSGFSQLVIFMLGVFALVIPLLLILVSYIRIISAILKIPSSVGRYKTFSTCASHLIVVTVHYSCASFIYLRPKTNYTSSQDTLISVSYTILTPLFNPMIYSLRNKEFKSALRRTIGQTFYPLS
In short: as §1

OR10K2 (Homo sapiens) = target: T6, OR10K2 (Homo sapiens) (UniProt Q6IF99)
T6 sequence (whole entry): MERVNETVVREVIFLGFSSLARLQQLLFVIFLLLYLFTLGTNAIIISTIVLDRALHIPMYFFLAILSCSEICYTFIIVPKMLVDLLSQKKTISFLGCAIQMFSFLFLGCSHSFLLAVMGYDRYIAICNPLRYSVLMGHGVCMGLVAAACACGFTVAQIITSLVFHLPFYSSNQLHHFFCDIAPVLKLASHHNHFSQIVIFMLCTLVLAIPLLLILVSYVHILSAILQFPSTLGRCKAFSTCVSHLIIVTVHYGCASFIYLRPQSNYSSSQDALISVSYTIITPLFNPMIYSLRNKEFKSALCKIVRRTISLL
In short: as §1

OR10P1 (Homo sapiens) = target: T7, OR10P1 (Homo sapiens) (UniProt Q8NGE3)
T7 sequence (whole entry): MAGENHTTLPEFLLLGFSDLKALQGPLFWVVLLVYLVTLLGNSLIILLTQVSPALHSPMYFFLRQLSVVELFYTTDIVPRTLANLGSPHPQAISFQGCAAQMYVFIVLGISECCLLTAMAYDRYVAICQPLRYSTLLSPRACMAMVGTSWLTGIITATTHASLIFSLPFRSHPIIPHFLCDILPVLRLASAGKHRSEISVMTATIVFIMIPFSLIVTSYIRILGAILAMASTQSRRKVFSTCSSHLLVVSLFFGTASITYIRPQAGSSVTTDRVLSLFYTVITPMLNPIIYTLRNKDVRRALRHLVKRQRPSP
In short: as §1

OR10Q1 (Homo sapiens) = target: T8, OR10Q1 (Homo sapiens) (UniProt Q8NGQ4)
T8 sequence (whole entry): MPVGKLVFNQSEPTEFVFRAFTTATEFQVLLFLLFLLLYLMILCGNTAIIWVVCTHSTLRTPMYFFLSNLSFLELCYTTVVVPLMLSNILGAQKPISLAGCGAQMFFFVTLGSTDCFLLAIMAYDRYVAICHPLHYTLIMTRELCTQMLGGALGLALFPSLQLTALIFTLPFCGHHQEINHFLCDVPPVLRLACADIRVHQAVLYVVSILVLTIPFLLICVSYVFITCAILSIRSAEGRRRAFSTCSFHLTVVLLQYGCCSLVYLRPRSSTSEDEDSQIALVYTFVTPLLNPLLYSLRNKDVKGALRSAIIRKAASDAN
In short: as §1

OR10R2 (Homo sapiens) = target: T9, OR10R2 (Homo sapiens) (UniProt Q8NGX6)
T9 sequence (whole entry): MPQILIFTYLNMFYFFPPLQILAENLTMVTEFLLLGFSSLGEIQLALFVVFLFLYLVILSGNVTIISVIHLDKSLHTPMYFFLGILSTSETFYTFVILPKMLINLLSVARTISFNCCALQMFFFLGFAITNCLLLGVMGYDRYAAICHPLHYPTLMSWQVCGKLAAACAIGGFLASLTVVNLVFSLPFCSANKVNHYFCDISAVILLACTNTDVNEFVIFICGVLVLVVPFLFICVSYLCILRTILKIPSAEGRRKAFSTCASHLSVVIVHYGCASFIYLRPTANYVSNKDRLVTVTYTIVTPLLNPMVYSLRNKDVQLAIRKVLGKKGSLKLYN
In short: as §1

OR10S1 (Homo sapiens) = target: T10, OR10S1 (Homo sapiens) (UniProt Q8NGN2)
T10 sequence (whole entry): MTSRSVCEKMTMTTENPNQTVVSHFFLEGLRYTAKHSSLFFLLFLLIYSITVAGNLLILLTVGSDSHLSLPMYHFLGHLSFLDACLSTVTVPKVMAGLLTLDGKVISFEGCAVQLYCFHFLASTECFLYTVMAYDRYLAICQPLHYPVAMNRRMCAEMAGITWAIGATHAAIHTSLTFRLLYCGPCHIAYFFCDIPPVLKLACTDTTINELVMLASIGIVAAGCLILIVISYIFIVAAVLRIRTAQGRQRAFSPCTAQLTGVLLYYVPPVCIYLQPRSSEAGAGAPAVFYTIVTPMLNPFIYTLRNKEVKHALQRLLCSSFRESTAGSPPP
In short: as §1

OR10T2 (Homo sapiens) = target: T11, OR10T2 (Homo sapiens) (UniProt Q8NGX3)
T11 sequence (whole entry): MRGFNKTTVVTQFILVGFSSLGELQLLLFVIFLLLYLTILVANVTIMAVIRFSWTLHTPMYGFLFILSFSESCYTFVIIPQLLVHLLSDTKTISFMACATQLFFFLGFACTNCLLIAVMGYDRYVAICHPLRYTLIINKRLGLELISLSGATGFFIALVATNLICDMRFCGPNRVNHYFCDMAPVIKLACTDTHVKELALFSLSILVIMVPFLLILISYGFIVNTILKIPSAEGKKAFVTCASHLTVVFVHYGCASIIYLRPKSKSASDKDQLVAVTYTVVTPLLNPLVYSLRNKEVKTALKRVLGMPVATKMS
In short: as §1

OR10V1 (Homo sapiens) = target: T12, OR10V1 (Homo sapiens) (UniProt Q8NGI7)
T12 sequence (whole entry): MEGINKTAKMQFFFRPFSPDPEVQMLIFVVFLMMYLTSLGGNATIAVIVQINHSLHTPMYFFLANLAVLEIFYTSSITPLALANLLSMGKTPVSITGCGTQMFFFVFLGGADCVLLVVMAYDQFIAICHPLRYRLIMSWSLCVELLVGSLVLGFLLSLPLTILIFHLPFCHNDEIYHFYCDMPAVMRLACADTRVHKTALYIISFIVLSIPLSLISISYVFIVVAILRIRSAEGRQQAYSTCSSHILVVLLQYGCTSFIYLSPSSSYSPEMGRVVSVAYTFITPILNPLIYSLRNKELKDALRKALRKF
In short: as §1

OR10W1 (Homo sapiens) = target: T13, OR10W1 (Homo sapiens) (UniProt Q8NGF6)
T13 sequence (whole entry): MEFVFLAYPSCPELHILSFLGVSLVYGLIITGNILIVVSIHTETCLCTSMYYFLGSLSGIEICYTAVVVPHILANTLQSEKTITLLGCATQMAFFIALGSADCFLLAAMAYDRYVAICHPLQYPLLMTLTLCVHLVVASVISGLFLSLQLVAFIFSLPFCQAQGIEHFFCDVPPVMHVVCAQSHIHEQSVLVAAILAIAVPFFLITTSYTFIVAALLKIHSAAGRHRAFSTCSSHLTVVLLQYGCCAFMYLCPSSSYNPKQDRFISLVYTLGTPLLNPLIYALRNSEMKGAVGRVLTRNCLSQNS
In short: as §1

OR10X1 (Homo sapiens) = target: T14, OR10X1 (Homo sapiens) (UniProt Q8NGY0)
T14 sequence (whole entry): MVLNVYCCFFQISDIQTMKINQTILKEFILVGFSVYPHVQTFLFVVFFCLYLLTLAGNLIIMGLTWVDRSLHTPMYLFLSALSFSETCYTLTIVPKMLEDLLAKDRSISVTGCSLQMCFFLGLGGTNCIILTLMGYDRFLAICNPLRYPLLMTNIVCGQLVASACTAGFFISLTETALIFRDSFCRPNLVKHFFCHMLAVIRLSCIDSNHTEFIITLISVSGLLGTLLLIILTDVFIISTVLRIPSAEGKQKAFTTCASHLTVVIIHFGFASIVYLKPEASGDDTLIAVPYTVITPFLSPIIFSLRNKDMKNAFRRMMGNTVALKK
In short: as §1

OR10Z1 (Homo sapiens) = target: T15, OR10Z1 (Homo sapiens) (UniProt Q8NGY1)
T15 sequence (whole entry): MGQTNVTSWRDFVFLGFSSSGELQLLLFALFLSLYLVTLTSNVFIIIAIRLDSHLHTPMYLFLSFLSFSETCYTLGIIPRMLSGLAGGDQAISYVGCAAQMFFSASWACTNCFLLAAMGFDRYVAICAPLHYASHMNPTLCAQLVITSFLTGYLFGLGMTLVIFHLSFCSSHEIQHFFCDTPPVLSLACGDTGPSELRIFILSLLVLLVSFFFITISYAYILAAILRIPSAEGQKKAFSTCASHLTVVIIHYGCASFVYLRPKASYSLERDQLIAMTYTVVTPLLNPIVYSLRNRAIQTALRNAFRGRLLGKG
In short: as §1

OR11A1 (Homo sapiens) = target: T16, OR11A1 (Homo sapiens) (UniProt Q9GZK7)
T16 sequence (whole entry): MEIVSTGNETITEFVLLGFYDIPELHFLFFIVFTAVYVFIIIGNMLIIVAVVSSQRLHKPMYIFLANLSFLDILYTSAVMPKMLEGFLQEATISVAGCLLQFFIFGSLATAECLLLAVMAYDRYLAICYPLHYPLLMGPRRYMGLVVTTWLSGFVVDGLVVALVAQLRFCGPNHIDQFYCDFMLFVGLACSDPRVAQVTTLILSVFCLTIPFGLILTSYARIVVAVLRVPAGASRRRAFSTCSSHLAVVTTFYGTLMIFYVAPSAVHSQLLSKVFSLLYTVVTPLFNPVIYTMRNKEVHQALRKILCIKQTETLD
In short: as §1

OR11G2 (Homo sapiens) = target: T17, OR11G2 (Homo sapiens) (UniProt Q8NGC1)
T17 sequence (whole entry): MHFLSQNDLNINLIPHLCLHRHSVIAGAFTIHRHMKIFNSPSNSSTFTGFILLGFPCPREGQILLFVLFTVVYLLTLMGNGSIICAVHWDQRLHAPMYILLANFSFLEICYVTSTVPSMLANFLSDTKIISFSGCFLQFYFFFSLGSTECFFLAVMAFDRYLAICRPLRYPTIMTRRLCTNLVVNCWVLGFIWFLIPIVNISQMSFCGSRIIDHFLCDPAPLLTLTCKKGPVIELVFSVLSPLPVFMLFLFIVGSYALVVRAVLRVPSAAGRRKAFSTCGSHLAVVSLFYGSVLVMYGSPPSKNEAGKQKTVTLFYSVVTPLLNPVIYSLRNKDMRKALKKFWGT
In short: as §1

OR11H1 (Homo sapiens) = target: T18, OR11H1 (Homo sapiens) (UniProt Q8NG94)
T18 sequence (whole entry): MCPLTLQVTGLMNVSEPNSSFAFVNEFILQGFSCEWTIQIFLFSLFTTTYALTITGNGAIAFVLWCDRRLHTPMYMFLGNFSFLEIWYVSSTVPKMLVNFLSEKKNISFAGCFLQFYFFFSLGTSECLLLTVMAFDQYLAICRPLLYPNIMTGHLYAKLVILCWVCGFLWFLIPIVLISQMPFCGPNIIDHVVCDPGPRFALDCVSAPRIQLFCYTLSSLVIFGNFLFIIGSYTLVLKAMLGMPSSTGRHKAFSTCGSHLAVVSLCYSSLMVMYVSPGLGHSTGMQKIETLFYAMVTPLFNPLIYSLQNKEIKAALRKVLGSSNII
In short: as §1

Measured: odorant receptor agonist call

CC1CCCCCCCCCCCCC(=O)C1 (centres undefined)
inactive: all assays above
